A short description of the data set: Toxicity liver stage against HepG2, at 10uM. The format is cell-based. On the set-up: test concentration 10 uM, cell line HepG2-A16-CD81EGFP. The conditions noted are these: human, HepG2-A16-CD81EGFP cells; read-out: INHIBITION
In a few lines: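 Uninfected HepG2-A16-CD81EGFP cells, 3 × 10^3 per well, 1536-well, plated on prespotted compound at 10 μM final, parasite-free screening media added to match infected plates; puromycin 10 μM positive, DMSO 0.5% negative; run in parallel with 48 h PbLuc assay at 37 °C, 5% CO2; viability by CellTiter-Glo luminescence, normalized to controls.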
`Cc1nc(C)c(CN2CCOC[C@H](Oc3ccc(S(C)(=O)=O)cc3)C2)s1`: the cytotoxicity at 10 µM came out at 5.25%.

As to `CC(C)CC(NC(=O)c1ccco1)c1nnc2ccccn12` (stereo not given), the cytotoxicity at 10 µM was -6.21%.

For `CS(=O)(=O)N1CCCC12CCCN(C(=O)c1ccnnc1)C2` (stereo not given), the cytotoxicity at 10 µM is -143%.

Consider `O=C1CCCN1Cc1ncn2c1CN(C(=O)C1CC=CC1)CCC2`, for which the cytotoxicity at 10 µM was found to be 6.4%.

`Cc1nccc([C@@H]2C[C@@H]3CCN(S(=O)(=O)N(C)C)C[C@H]3O2)n1`: the cytotoxicity at 10 µM was -3.38%.

For the compound `CNC(=O)[C@@]12CCC3(CCN(C(=O)C(C)C)CC3)[C@@H]1CN(S(C)(=O)=O)C2`, the cytotoxicity at 10 µM stood at 3.89%.

`CNC(=O)N1CCN(C(=O)N(C)C)CC2(CC(=O)N(C)C2)C1` (stereo not given): the cytotoxicity at 10 µM came out at 4.9%.

As to `O=c1nc(SCc2ccncc2)c2c(n1CCO)CCCC2`, the cytotoxicity at 10 µM is -23.8%.

In the case of `CCOC(=O)N1CCN(C(=O)CCn2ccc3c(OC)cccc32)CC1`, the cytotoxicity at 10 µM turned out to be 9.69%.

With `CCn1nccc1CNc1[nH]cnc2nc(C)nc1-2`, the cytotoxicity at 10 µM is -12%.

In the case of `Cc1nc(CCC(N)=O)cc(C2CCCN2S(C)(=O)=O)n1` (stereo not given), the cytotoxicity at 10 µM was -5.32%.

For the compound `CC(C)(C)Nc1c(C2CCN(C(=O)C3CC3)CC2)nc2ccccn12`, the cytotoxicity at 10 µM is 4.58%.

`CC(C)(C)OC(=O)N1CCn2c(nnc2C2CCCNC2)C1` (stereo not given): the cytotoxicity at 10 µM was -1.58%.

Consider `Cc1cc(C(F)(F)F)n2nc(C3CCCN(S(C)(=O)=O)C3)cc2n1` (stereo not given), for which the cytotoxicity at 10 µM came out at 1.49%.

On to `Cc1cc(N2CCCC(c3n[nH]c4ncccc34)C2)ncn1` (stereo not given), for which the cytotoxicity at 10 µM was -3.22%.

`O=S(=O)(c1ccccc1F)N1CCCCC1c1cc[nH]n1` (stereo not given): the cytotoxicity at 10 µM came out at 1.22%.

Consider `CNc1ccc(CC2CCCN(C(=O)c3scnc3C)C2)nn1` (stereo not given), for which the cytotoxicity at 10 µM was -10.4%.

On to `O=C(CC1CCCC1)N1CCCC1c1nc(O)cc(-c2ccccn2)n1` (stereo not given), for which the cytotoxicity at 10 µM is -3.73%.

As to `CC(C)CC(NC(=O)CSCC(N)=O)c1cccs1` (stereo not given), the cytotoxicity at 10 µM was -0.431%.

`CNC(=O)CNC(=O)NCc1cc2c(s1)CCC(C)(C)C2`: the cytotoxicity at 10 µM was found to be 4.08%.

In the case of `CCc1ncc2c(n1)CN(Cc1nc(-c3ccco3)oc1C)CC2`, the cytotoxicity at 10 µM stood at 6.15%.

For `O=C(NCc1ccc(OCC2CC2)nc1)C1COc2ccccc2O1` (stereo not given), the cytotoxicity at 10 µM was 0.0616%.

Consider `CC(Cc1cccc(F)c1)C(=O)NS(=O)(=O)c1ccc2c(c1)OCCO2` (stereo not given), for which the cytotoxicity at 10 µM was found to be 9.83%.

For `O=C(NCCSC1CCCC1)c1c(F)cccc1F`, the cytotoxicity at 10 µM amounted to 8.74%.

For the compound `Cc1nnc(C2Cc3ccccc3CN2Cc2ncc(Cl)n2C)o1` (stereo not given), the cytotoxicity at 10 µM was determined as 8.72%.

`CCN1CCN(C(=O)c2scnc2C)CC1`: the cytotoxicity at 10 µM turned out to be 11.7%.

On to `Cc1nc(CNCC(O)COc2ccc3c(c2)OCO3)cs1` (stereo not given), for which the cytotoxicity at 10 µM worked out at 4%.

As for `COC1CCCN(C(=O)NCC(F)F)C1` (stereo not given), the cytotoxicity at 10 µM came out at 7.51%.

As for `Cc1nn(CC(C)C)c(N(C)C)c1CNCCS(C)(=O)=O`, the cytotoxicity at 10 µM worked out at 6.59%.

In the case of `Cn1ccc(C(=O)N(CC(F)F)c2cccc(Cl)c2)cc1=O`, the cytotoxicity at 10 µM is 0.541%.

On to `O=C1CN(C(=O)C2CCOC2)CCN1Cc1ccc(Cl)cc1` (stereo not given), for which the cytotoxicity at 10 µM was -150%.

Regarding `Cc1ccc(F)c(C(=O)Nc2cccc(CCN3CCCC3)c2)c1`, the cytotoxicity at 10 µM was 0.0833%.

For the compound `CS(=O)(=O)CCCNCc1c(Cl)cccc1N1CCCC1`, the cytotoxicity at 10 µM was determined as 1.18%.

As for `COCCC(=O)NC(C)(C(N)=O)c1cccc(Cl)c1` (stereo not given), the cytotoxicity at 10 µM turned out to be 17.7%.

`CC(=O)NCC1CCN(C(=O)c2c(C)[nH]c3ccc(Cl)cc23)CC1`: the cytotoxicity at 10 µM was determined as 8.11%.

For the compound `Cc1n[nH]c(C)c1C1CCCN1C(=O)NCCSC(C)(C)C` (stereo not given), the cytotoxicity at 10 µM is -11%.

In the case of `COCCN1CCC2(CC1)CC(c1cccnc1)C(=O)N2C` (stereo not given), the cytotoxicity at 10 µM was 7.26%.

Take `Cc1cc(C(=O)NCC2OCCc3cn(CC4CC4)nc32)c(C)[nH]1` (stereo not given): the cytotoxicity at 10 µM stood at 3.42%.

As for `CN1C(=O)CC(c2cnn(C)c2)C12CCN(C(=O)c1cccn1C)CC2` (stereo not given), the cytotoxicity at 10 µM was -74%.

`O=C(C1CC=CC1)N1CCC2(CC1)CN(Cc1ccccn1)CCO2`: the cytotoxicity at 10 µM is -10.1%.

Turning to `CC(C)[C@@H]1CN(c2ccc(C(F)(F)F)cn2)C[C@H]1NS(C)(=O)=O`, the cytotoxicity at 10 µM was determined as 8.46%.

With `CC(=O)N[C@@H]1CN(C(=O)c2ccoc2)C[C@H]1c1ccc(C)cc1`, the cytotoxicity at 10 µM was determined as 16.2%.

`Cc1nccc(N[C@H]2CN(CCC(=O)NC3CCCC3)C[C@@H]2C2CC2)n1`: the cytotoxicity at 10 µM was -4.57%.

In the case of `CN1CCCN(c2nc(C3CCCC3)nc3c2cnn3C)CC1`, the cytotoxicity at 10 µM was -3.9%.

On to `COCc1c(C(=O)N2CCCC(C(=O)c3nccn3C)C2)noc1C` (stereo not given), for which the cytotoxicity at 10 µM turned out to be 15.8%.

Take `Cc1cc2[nH]c(=O)oc2cc1S(=O)(=O)N1C[C@@H](N(C)C)[C@H](C(C)C)C1`: the cytotoxicity at 10 µM was found to be 0.234%.

On to `CC(C)(C)c1csc(CNC(=O)C2NCCc3[nH]cnc32)n1` (stereo not given), for which the cytotoxicity at 10 µM was -2.65%.

As to `CN(CCCc1nccn1C)c1nccc(N2CCC(O)C2)n1` (stereo not given), the cytotoxicity at 10 µM came to 10.2%.

Take `CCN1CC(CN(C)Cc2nc(-c3ccc(F)cc3F)oc2C)CC1=O` (stereo not given): the cytotoxicity at 10 µM is -6.64%.

Turning to `Cn1cc(-c2ccnc(NCC3CCCCO3)n2)cn1` (stereo not given), the cytotoxicity at 10 µM was -131%.

As for `CN(Cc1cc2cc(F)ccc2[nH]1)C(=O)C1CC(=O)N(C2CCCC2)C1` (stereo not given), the cytotoxicity at 10 µM was -3.26%.

With `CSCCCN1C[C@H](NC(=O)c2cc(C3CC3)on2)[C@@H](C2CC2)C1`, the cytotoxicity at 10 µM was determined as 2.72%.

`C[C@@H]1CN(c2cc(N3CCC(O)CC3)ncn2)C[C@@]1(O)C1CCC1`: the cytotoxicity at 10 µM was -5.73%.

Consider `COc1ccc(Cl)cc1-n1c(COC(C)C)n[nH]c1=O`, for which the cytotoxicity at 10 µM was -7.5%.

For the compound `COCC(=O)N1CCC(C(=O)Nc2ccc(C(C)=O)cc2)CC1`, the cytotoxicity at 10 µM is 1.73%.

In the case of `CC(C)C(NC(N)=O)C(=O)N1CCN(c2ccccc2Cl)C(=O)C1` (stereo not given), the cytotoxicity at 10 µM is -1.56%.

Take `CCc1nnsc1C(=O)N1CCCC(COc2ccc(F)cc2)C1` (stereo not given): the cytotoxicity at 10 µM was -155%.

Take `COCC(=O)N1Cc2cnc(Cc3ccc(OC)cc3)nc2C1`: the cytotoxicity at 10 µM was -15.8%.

Consider `Cn1c(=O)c2cc(C(=O)NCc3ccccn3)ccc2n(C)c1=O`, for which the cytotoxicity at 10 µM was -6.14%.

Consider `O=C(c1ccccn1)N1CCc2nc(-c3cnccn3)nc(O)c2C1`, for which the cytotoxicity at 10 µM came out at 0.487%.

Consider `Cc1cc(CN2CCN(c3ccc4nncn4n3)C(C)C2)on1` (stereo not given), for which the cytotoxicity at 10 µM is 6.91%.

With `O=C(Nc1ccc(CCN2CCOCC2)cc1)C1CCC1`, the cytotoxicity at 10 µM is -9.95%.

On to `O=C(NCCNc1ncccn1)C1CCCC1`, for which the cytotoxicity at 10 µM is -22.9%.

Consider `COc1cccc(N2CCC(CNCc3cccc(C#N)c3)C2)c1` (stereo not given), for which the cytotoxicity at 10 µM is -15.3%.

Turning to `CC(C)n1cc(CN2CCCN(C(=O)C(C)n3cncn3)CC2)cn1` (stereo not given), the cytotoxicity at 10 µM is -16.2%.

On to `Cc1cnn(C2CCCN(C(=O)CCc3ccncc3)C2)c1` (stereo not given), for which the cytotoxicity at 10 µM is -10.7%.

For the compound `CC(C)n1cc(CN2CCCN(C(=O)C3CCCN3C)CC2)cn1` (stereo not given), the cytotoxicity at 10 µM is -10%.

For `CCN(CC1CCCO1)C(=O)Nc1cccc(Cl)c1OC` (stereo not given), the cytotoxicity at 10 µM was -21.4%.

Consider `CC(=O)Nc1nc(C(=O)N2CCCC2c2ccc(Br)cc2)cs1` (stereo not given), for which the cytotoxicity at 10 µM was -18.4%.

For `O=C1NCC(C(=O)Nc2ncc(Cc3ccc(F)cc3)s2)N1` (stereo not given), the cytotoxicity at 10 µM came out at 0.639%.

`Cc1ccc(C)n1-c1ccc(C(=O)NCCNc2ncccn2)cc1`: the cytotoxicity at 10 µM is -1.25%.

As for `CCOc1ccnc(N2CCN(C(=O)C(C)(C)C#N)CC2)n1`, the cytotoxicity at 10 µM was -4.91%.

Turning to `CC(C)c1nc(C2CCCN(C(=O)Cc3cccnc3)C2)no1` (stereo not given), the cytotoxicity at 10 µM was -8.97%.

Take `COCC(C)N(C)C(=O)c1nc(S(C)(=O)=O)n2ccccc12` (stereo not given): the cytotoxicity at 10 µM is -11%.

In the case of `O=C(Nc1nnc(C2CC2)s1)NC1CCN(Cc2ccccc2)C1` (stereo not given), the cytotoxicity at 10 µM was -10.7%.

On to `Cn1cnc2c1CCN(Cc1cccc(OCC(N)=O)c1)C2`, for which the cytotoxicity at 10 µM is -9.98%.

With `Cc1nc2cc(=O)[nH]n2c(C)c1CC(=O)Nc1ccc2ccccc2n1`, the cytotoxicity at 10 µM was -4.15%.

With `Cc1ccccc1CNC(=O)Cc1c(C)nc2cc(=O)[nH]n2c1C`, the cytotoxicity at 10 µM was -2.35%.

Turning to `N#Cc1ccccc1N1CCCN(C(=O)CCc2nccs2)CC1`, the cytotoxicity at 10 µM was -2.12%.

With `CC(C)c1nc(C2CCCN2CCCc2nc3ccccc3o2)no1` (stereo not given), the cytotoxicity at 10 µM was -8.43%.

Consider `O=C(NCC(=O)N1CCc2ccccc2C1)c1ccoc1`, for which the cytotoxicity at 10 µM is -4.59%.

With `Cc1ccc(NC(=O)C(C)N2CCCN(c3nccs3)CC2)c(C)c1` (stereo not given), the cytotoxicity at 10 µM came out at 2.72%.

With `O=S(=O)(C1CC1)N1C[C@@H]2COC[C@]2(COc2ccccn2)C1`, the cytotoxicity at 10 µM is 5.57%.

As for `Cn1cc(N2CC3(CCN(Cc4nccs4)CC3)OCC2=O)cn1`, the cytotoxicity at 10 µM came out at 5.86%.

On to `CCc1ccc(CN2C[C@H](OCC(=O)N(C)C)[C@H]3COC[C@H]32)o1`, for which the cytotoxicity at 10 µM stood at 2.46%.

On to `CS(=O)(=O)N[C@@H]1CN(Cc2ccncc2)C[C@@H]2CCCO[C@@H]21`, for which the cytotoxicity at 10 µM is 13.1%.

On to `O=C(c1ccnnc1)N1CCN2C[C@H](OCc3cccnc3)C[C@H]2C1`, for which the cytotoxicity at 10 µM was -72.4%.

`CN(C)C(=O)C1CCN(C2CCN(CC3CCC3)CC2)CC1`: the cytotoxicity at 10 µM turned out to be 2.82%.

Consider `CCN1C[C@@H]2[C@@H](OC)CCN(S(=O)(=O)c3cccnc3)[C@@H]2C1`, for which the cytotoxicity at 10 µM is -77%.

In the case of `c1ccc(COC[C@H]2CC[C@H]3[C@H](CCN3c3ncccn3)O2)nc1`, the cytotoxicity at 10 µM was -78%.

`COc1ccc(CN2CCn3c(C(=O)N(C)C)cnc3C2)cc1`: the cytotoxicity at 10 µM was -69.6%.

With `CCOCC1CN(C(=O)Cc2ccccn2)Cc2c1cnn2C` (stereo not given), the cytotoxicity at 10 µM was -72%.

Turning to `CC(C)(C)c1n[nH]cc1CNCC1CCN(C2CC2)C1` (stereo not given), the cytotoxicity at 10 µM turned out to be 2.16%.

Consider `CC(C)c1nn(C)c(Cl)c1CNCC(=O)N1CCN(C)CC1`, for which the cytotoxicity at 10 µM turned out to be 2.2%.

As to `CCOC(=O)c1cnn(C2CCN(C(=O)CC3CCCC3)CC2)c1N`, the cytotoxicity at 10 µM turned out to be 0.969%.
